Test results reported in PMC8052301 (Biochemical and biophysical research communications, 2021).
Ends that are not written are not given here. * marks the point of attachment. FITC = O=C1OC2(c3ccc(O)cc3Oc3cc(O)ccc32)c2ccc(NC(=S)*)cc21; Ahx = NCCCCCC(=O)O

Experiments:
3F-Bok^WT = test: Anti-HA IP of IP3R1-HA constructs and co-IP of 3F-Bok^WT from HEK-3KO cells; format: cell-based, mouse; details: IP3R1-HA and 3F-Bok co-transfected, immunoblot
Method in brief: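 Cotransfection uses full-length C-terminally HA-tagged mouse IP3R1 and N-terminally 3xFlag-tagged mouse Bok, with 1-2 μg cDNA and PEI, in HEK-3KO cells seeded at 6-8x10^5/well and transfected ~24 h later. Rabbit anti-HA precipitates from lysates. Blots of precipitates and inputs are probed with mouse anti-HA and anti-Bok, with p97 as input loading control. Detection is by ECL after SDS-PAGE and nitrocellulose transfer.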

HEK-3KO cells = test: Cellular fractionation into cytosol and crude membrane, immunoblot; format: cell-based; details: for localization on co-expression of IP3R1-HA^WT and 3F-Bok^WT: IP3R1-HA^WT and 3F-Bok^WT co-expressed; for localization, expressed alone: cytosol / membrane fractions
Method in brief: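 HEK-3KO cells are PEI-transfected (1-2 μg cDNA) with tagged mouse constructs, harvested in ice-cold homogenization buffer and sonicated. They are then spun at 20,000xg for 60 min at 4°C. The supernatant gives the cytosol fraction, and the pellet, resuspended in buffer, gives crude membranes. Fractions go through SDS-PAGE and ECL immunoblot, with transaldolase as the cytosol marker and Hrd1 as the membrane marker.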

HS-Bok = target: T1, HS-Bok (Mus musculus, UniProt O35425); test: Fluorescence polarization; format: binding; details: FP, PBS pH 7.4 / 0.1% BSA
T1 sequence (O35425 1-213): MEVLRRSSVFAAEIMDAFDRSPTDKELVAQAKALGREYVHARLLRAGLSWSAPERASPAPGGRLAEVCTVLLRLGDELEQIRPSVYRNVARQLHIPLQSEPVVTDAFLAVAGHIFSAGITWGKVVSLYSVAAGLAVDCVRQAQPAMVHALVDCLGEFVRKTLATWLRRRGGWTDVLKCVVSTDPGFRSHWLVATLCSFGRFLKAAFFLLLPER

HS-HA = test: FP of FITC-conjugated peptide with negative control HS-HA; format: binding; details: PBS pH 7.4 / 0.1% BSA, FITC-IP3R1^1898-1940
3F-Bok^ΔTM = test: Anti-HA IP and co-IP of TM domain-lacking constructs from HEK-3KO cells; format: cell-based, mouse; details: immunoblot
Method in brief: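 HEK-3KO cells (6-8x10^5/well) are transfected ~24 h after seeding with 1-2 μg cDNA using PEI. Constructs are mouse IP3R1 with a C-terminal HA tag, truncated to aa 1-2264, and mouse Bok with an N-terminal 3xFlag tag, truncated to aa 1-187. Lysates are immunoprecipitated with rabbit anti-HA. Samples are heated (37°C 30 min or boiled 5 min), run on SDS-PAGE, blotted to nitrocellulose and detected by ECL. p97 is the input loading control.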

IP3R1 = details: ref [3]; cited from earlier work
[1] = target: FITC-IP3R1^1898-1929 (mouse) (UniProt P11881); test: fluorescence polarisation
[2] = target: FITC-IP3R1^1898-1940 (mouse) (UniProt P11881); test: fluorescence polarisation
[3] = target: FITC-IP3R1^1904-1940 (mouse) (UniProt P11881); test: fluorescence polarisation
HS-IP3R1 = format: binding, mouse; details: PBS / 0.1% BSA, 16h at 4°C, anti-IP3R1^1884-1903 IP, immunoblot
Method in brief: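 His-SUMO-tagged mouse Bok and IP3R1 fragments, plus an HA-tag control, are expressed in E. coli BL21-CodonPlus(DE3)-RIPL. Cells are grown at 37°C to OD600 ~0.6, then induced with 1 mM IPTG for ~18 h at 16°C. Protein is purified on Ni-NTA in pH 7.4 phosphate buffer and eluted with 400 mM imidazole. Mixtures are immunoprecipitated with rabbit anti-IP3R1 (aa 1884-1903) and probed by immunoblot.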

IP3R1-HA^WT: mouse IP3R1 tagged at the C-terminus with an HA epitope
co-IP of 3F-Bok^WT (3F-Bok^WT): allowed for efficient co-IP of 3F-Bok^WT | localization on co-expression of IP3R1-HA^WT and 3F-Bok^WT (HEK-3KO cells): the same localization is maintained | localization, expressed alone (HEK-3KO cells): localize completely to membranes

{FITC-Ahx}-KKAKEPTTQITEEVRDQLLEASAATRKAFTTFRREADPDDHYQ (N-terminus assumed) [FITC-IP3R1^1898-1940]
binding to HS-Bok (in words) (HS-Bok): bound with high affinity | binding to HS-HA (in words) (HS-HA): but not negative control HS-HA

IP3R1-HA^ΔTM: contains amino acids 1-2264 of IP3R1
localization upon co-transfection of 3F-Bok^WT (HEK-3KO cells): becomes more membrane-associated | localization, expressed alone (HEK-3KO cells): predominantly cytosolic | co-IP of cytosolic 3F-Bok^ΔTM and IP3R1-HA^ΔTM (3F-Bok^ΔTM): strongly co-IP

IP3R1-HA^Δ1920-1921: IP3R1-HA deletion mutant
co-IP of 3F-Bok^WT (3F-Bok^WT): failed to co-IP 3F-Bok^WT

Bcl-2: Bcl-2 family protein reported to interact with IP3Rs
strength of interaction with IP3R1 relative to Bok (IP3R1): much less strongly than Bok

HS-Bok (from UniProt O35425 1-213) (natural protein)
Kd [1]: 265 nM | Kd [2]: 64 nM | Kd [3]: 398 nM

IP3R1-HA^Δ1909-1941: IP3R1-HA construct with the largest deletion
co-IP of 3F-Bok^WT (3F-Bok^WT): did not co-IP 3F-Bok^WT

IP3R1-HA^Δ1917: IP3R1-HA deletion mutant
co-IP of 3F-Bok^WT (3F-Bok^WT): failed to co-IP 3F-Bok^WT

Bcl-xL: Bcl-2 family protein reported to interact with IP3Rs
strength of interaction with IP3R1 relative to Bok (IP3R1): much less strongly than Bok

IP3R1-HA^Δ1916-1917: IP3R1-HA deletion mutant, Bok binding-deficient
co-IP of 3F-Bok^WT (3F-Bok^WT): failed to co-IP 3F-Bok^WT

IP3R1-HA^ΔTM, Δ1916-1917: lacks TM domains and the ability to bind Bok
localization upon co-transfection of 3F-Bok^WT (HEK-3KO cells): an effect not seen

FITC-IP3R1^1907-1921: shorter peptide which encompasses just the ANCHOR2 "peak" shown in Figure 1C (ITEEVRDQLLEASAA; also: FITC-conjugated, position not given here)
binding to HS-Bok (in words) (HS-Bok): does not bind to HS-Bok at all

B1: HS-Bok: bacterially expressed, His-sumo (HS) tagged mouse Bok (protein, UniProt O35425 1-213, looked up)
Bcl-2-related ovarian killer …: T1 sequence (O35425 1-213)
modifications: His-SUMO tag
co-IP with HS-IP3R1 (HS-IP3R1): strong co-IP

B2: 3F-Bok^WT: Bok from mouse tagged at the N-terminus with a 3xFlag epitope (protein)
chain: T1 sequence (O35425 1-213)
modifications: left off: 3xFlag, N-terminal, kept
localization on co-expression of IP3R1-HA^WT and 3F-Bok^WT (HEK-3KO cells): the same localization is maintained, with an increase in Bok expression level | localization, expressed alone (HEK-3KO cells): localize completely to membranes

B3: 3F-Bok^ΔTM: contains amino acids 1-187 of Bok (protein)
chain: MEVLRRSSVFAAEIMDAFDRSPTDKELVAQAKALGREYVHARLLRAGLSWSAPERASPAPGGRLAEVCTVLLRLGDELEQIRPSVYRNVARQLHIPLQSEPVVTDAFLAVAGHIFSAGITWGKVVSLYSVAAGLAVDCVRQAQPAMVHALVDCLGEFVRKTLATWLRRRGGWTDVLKCVVSTDPGFR
modifications: left off: 3xFlag, N-terminal, kept
localization, expressed alone (HEK-3KO cells): predominantly cytosolic
